Reference: ChEMBL document CHEMBL5154634, “A Modular Synthetic Route Involving N-Aryl-2-nitrosoaniline Intermediates Leads to a New Series of 3-Substituted Halogenated Phenazine Antibacterial Agents” (J Med Chem, 2021)
In brackets after ≈: the same amount, converted by molar mass. Activity calls are given as the source filed them. The calls are words filed in the database; no cut-off is given here.

Experiments:
Staphylococcus aureus [1] = assay: Antibacterial activity against methicillin-resistant Staphylococcus aureus BAA-1707 assessed as bacterial growth inhibition incubated for 16 hrs by broth microdilution susceptibility test; type: functional
Summary of the method: (§1)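 CLSI broth microdilution with 11 twofold dilutions (0.05–50 μM). About 10^5 cells per well from a log-phase culture. DMSO vehicle up to 0.5% v/v. At least three independent experiments.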

Staphylococcus aureus [2] = assay: Antibacterial activity against methicillin-resistant Staphylococcus aureus BAA-44 assessed as bacterial growth inhibition incubated for 16 hrs by broth microdilution susceptibility test; type: functional
Summary of the method: (§2)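 CLSI broth microdilution with 11 twofold dilutions (0.05–50 μM). Medium was LB for the staphylococci and BHI for VRE 700221. About 10^5 cells per well from a log-phase culture. […] DMSO vehicle up to 0.5% v/v. At least three independent experiments.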

[3] = test system: Staphylococcus epidermidis; assay: Antibacterial activity against methicillin-resistant Staphylococcus epidermidis ATCC 35984 assessed as bacterial growth inhibition incubated for 16 hrs by broth microdilution susceptibility test; type: functional; summary of the method: as §1
Enterococcus faecium [4] = assay: Antibacterial activity against vancomycin-resistant Enterococcus faecium ATCC 700221 assessed as bacterial growth inhibition incubated for 16 hrs by broth microdilution susceptibility test; type: functional; summary of the method: as §2
Enterococcus faecalis [5] = assay: Antibacterial activity against Enterococcus faecalis OG1RF ATCC 47077 assessed as bacterial growth inhibition incubated for 16 hrs by broth microdilution susceptibility test; type: functional
[6] = test system: Staphylococcus epidermidis; assay: Antibacterial activity against Staphylococcus epidermidis ATCC 12228 assessed as bacterial growth inhibition by broth microdilution method; type: functional
[7] = test system: Mycobacterium tuberculosis; assay: Antibacterial activity against Mycobacterium tuberculosis CDC1551 assessed as bacterial growth inhibition incubated for 5 days by luminescence based analysis; type: functional; details: CDC1551, 120 h, time 5 day
Summary of the method: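 Bioluminescent Mtb-lux CDC1551 reporter grown in Middlebrook 7H9 with 0.05% Tween 80, 10% OADC and kanamycin to OD600 0.4–0.8, then diluted to OD600 0.02. Added to twofold drug dilutions (0.003–200 μM). Incubated 5 days at 37 °C, 5% CO2. Luminescence read against 1% DMSO and 10 μM rifampicin controls to give % growth inhibition. MIC taken from a modified Gompertz fit.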

HeLa = assay: Cytotoxicity against human HeLa cells assessed as reduction in cell viability incubated for 24 hrs by LDH release assay; type: toxicity, cell-based
Summary of the method: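 HeLa cells in DMEM with 10% FBS, treated at 70–80% confluence with 25, 50 and 100 μM for 24 h. LDH in supernatant measured by 30 min reaction at room temperature, then stop solution and absorbance at 490 nm. Controls: 2% Triton X-100 (maximum), medium only, DMSO vehicle. Three independent experiments.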

J774 = assay: Cytotoxicity against mouse J774 cells assessed as reduction in cell viability […] by Alamar blue assay; type: toxicity, cell-based
HepG2 = assay: Cytotoxicity against human HepG2 cells assessed as reduction in cell viability […] by Alamar blue assay; type: toxicity, cell-based
Staphylococcus aureus [8] = assay: Antibiofilm activity against methicillin-resistant Staphylococcus aureus BAA-1707 biofilms assessed as biofilm eradication incubated for 24 hrs followed by incubation for 24 hrs in fresh medium by Calgary biofilm device assay; type: functional
Summary of the method: (§3)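 Calgary biofilm device. Mid-log culture diluted 1000-fold in TSB with 0.5% glucose; biofilms grown on pegs 24 h at 37 °C. Pegs washed and challenged with twofold compound dilutions for 24 h at 37 °C, then moved to fresh medium for 24 h. MBEC is the lowest concentration leaving wells non-turbid. At least three independent experiments.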

Staphylococcus aureus [9] = assay: Bactericidal activity against methicillin-resistant Staphylococcus aureus BAA-44 planktonic cells assessed as planktonic eradication incubated for 24 hrs followed by incubation for overnight in fresh medium by Calgary biofilm device assay; type: functional
Summary of the method: (§4)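 Calgary biofilm device. Biofilms grown 24 h at 37 °C in TSB with 0.5% glucose, then challenged 24 h with twofold compound dilutions. 20 μL of challenge medium transferred into fresh TSB with 0.5% glucose and incubated overnight at 37 °C. MBC is the concentration with no visible turbidity. At least three independent experiments.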

Staphylococcus aureus [10] = assay: Antibiofilm activity against methicillin-resistant Staphylococcus aureus BAA-44 biofilms assessed as biofilm eradication incubated for 24 hrs followed by incubation for 24 hrs in fresh medium by Calgary biofilm device assay; type: functional; summary of the method: as §3
[11] = test system: Staphylococcus epidermidis; assay: Bactericidal activity against methicillin-resistant Staphylococcus epidermidis ATCC 35984 planktonic cells assessed as planktonic eradication incubated for 24 hrs followed by incubation for overnight in fresh medium by Calgary biofilm device assay; type: functional; summary of the method: as §4
[12] = test system: Staphylococcus epidermidis; assay: Antibiofilm activity against methicillin-resistant Staphylococcus epidermidis ATCC 35984 biofilms assessed as biofilm eradication incubated for 24 hrs followed by incubation for 24 hrs in fresh medium by Calgary biofilm device assay; type: functional; summary of the method: as §3
Enterococcus faecium [13] = assay: Bactericidal activity against methicillin-resistant vancomycin-resistant Enterococcus faecium ATCC 700221 planktonic cells assessed as planktonic eradication incubated for 24 hrs followed by incubation for overnight in fresh medium by Calgary biofilm device assay; type: functional; summary of the method: as §4
Enterococcus faecium [14] = assay: Antibiofilm activity against methicillin-resistant vancomycin-resistant Enterococcus faecium ATCC 700221 biofilms assessed as biofilm eradication incubated for 24 hrs followed by incubation for 24 hrs in fresh medium by Calgary biofilm device assay; type: functional; summary of the method: as §3
Enterococcus faecalis [15] = assay: Bactericidal activity against […] Enterococcus faecalis OG1RF ATCC 47077 planktonic cells assessed as planktonic eradication incubated for 24 hrs followed by incubation for overnight in fresh medium by Calgary biofilm device assay; type: functional
Summary of the method: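 Calgary biofilm device in BHI. Biofilms grown 24 h at 37 °C and challenged 24 h with twofold compound dilutions. Challenge medium subcultured 1:10 into fresh BHI overnight at 37 °C. MBC is the concentration with no turbidity. At least three independent experiments.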

Enterococcus faecalis [16] = assay: Antibiofilm activity against Enterococcus faecalis OG1RF ATCC 47077 biofilms assessed as biofilm eradication incubated for 24 hrs followed by incubation for 24 hrs in fresh medium by Calgary biofilm device assay; type: functional
Summary of the method: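 Calgary biofilm device. Biofilms grown 24 h at 37 °C in BHI from mid-log culture diluted 1000-fold. Pegs washed and then challenged 24 h with twofold serial dilutions. Pegs moved to fresh BHI for 24 h recovery. MBEC = lowest concentration leaving no turbidity; at least three independent experiments.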

Erythrocyte = assay: Hemolytic activity against human RBC at 200 uM measured after 1 hr; type: toxicity, cell-based
Summary of the method: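 2% hRBCs exposed to compound at 200 μM final, added from DMSO stock, for 1 h at 37 °C. Supernatant OD read at 405 nm. Hemolysis normalized between DMSO (0%) and Triton X (100%); three independent experiments.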

Staphylococcus aureus [17] = assay: Induction of iron starvation in methicillin-resistant Staphylococcus aureus BAA-1707 biofilms assessed as upregulation of sfaA gene expression at 1 uM incubated for 4 hrs by RT-qPCR analysis; type: functional
Summary of the method: (§5)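 MRSA BAA-1707 grown in TSB with 0.5% glucose to OD600 ~0.8–1.0, then biofilms formed 20 h at 37 °C statically in gelatin-coated 24-well plates. Biofilms treated 4 h at 37 °C with compound (1 μM or 1/10 MBEC) or DMSO vehicle. RNA extracted; only RIN ≥7 samples used. One-step SYBR RT-qPCR; ΔCT normalised to ptaA. Three independent experiments.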

Staphylococcus aureus [18] = assay: Induction of iron starvation in methicillin-resistant Staphylococcus aureus BAA-1707 biofilms assessed as upregulation of sfaA gene expression at 1/10XMBEC incubated for 4 hrs by RT-qPCR analysis; type: functional; summary of the method: as §5
Staphylococcus aureus [19] = assay: Induction of iron starvation in methicillin-resistant Staphylococcus aureus BAA-1707 biofilms assessed as upregulation of sbnC gene expression at 1 uM incubated for 4 hrs by RT-qPCR analysis; type: functional; summary of the method: as §5
Staphylococcus aureus [20] = assay: Induction of iron starvation in methicillin-resistant Staphylococcus aureus BAA-1707 biofilms assessed as upregulation of sbnC gene expression at 1/10XMBEC incubated for 4 hrs by RT-qPCR analysis; type: functional; summary of the method: as §5
Staphylococcus aureus [21] = assay: Induction of iron starvation in methicillin-resistant Staphylococcus aureus BAA-1707 biofilms assessed as upregulation of isdB gene expression at 1 uM incubated for 4 hrs by RT-qPCR analysis; type: functional; summary of the method: as §5
Staphylococcus aureus [22] = assay: Induction of iron starvation in methicillin-resistant Staphylococcus aureus BAA-1707 biofilms assessed as upregulation of isdB gene expression at 1/10XMBEC incubated for 4 hrs by RT-qPCR analysis; type: functional; summary of the method: as §5
Staphylococcus aureus [23] = assay: Induction of iron starvation in methicillin-resistant Staphylococcus aureus BAA-1707 biofilms assessed as upregulation of MW0695 gene expression at 1 uM incubated for 4 hrs by RT-qPCR analysis; type: functional; summary of the method: as §5
Staphylococcus aureus [24] = assay: Induction of iron starvation in methicillin-resistant Staphylococcus aureus BAA-1707 biofilms assessed as upregulation of MW0695 gene expression at 1/10XMBEC incubated for 4 hrs by RT-qPCR analysis; type: functional; summary of the method: as §5
[25] = Dissociation constant, pKa of the compound at 125 uM by UV-vis spectrophotometric analysis; type: physicochemical; details: 125 µM
Summary of the method: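 Compound at 125 μM final in phosphate buffers (KH₂PO₄/Na₂HPO₄) in 1:1 water/methanol, pH 4.07–9.66; ammonium hydroxide added for pH above 9.80. UV-vis scans 200–800 nm to find λmax of phenol and phenolate forms. Absorbance at each λmax plotted against pH.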

Staphylococcus aureus [26] = assay: Antibacterial activity against methicillin-resistant Staphylococcus aureus clinical isolate 1 assessed as bacterial growth inhibition; type: functional
Staphylococcus aureus [27] = assay: Antibacterial activity against methicillin-resistant Staphylococcus aureus clinical isolate 2 assessed as bacterial growth inhibition; type: functional
Staphylococcus aureus [28] = assay: Antibacterial activity against methicillin-resistant Staphylococcus aureus 129 assessed as bacterial growth inhibition; type: functional
Staphylococcus aureus [29] = assay: Antibacterial activity against methicillin-resistant Staphylococcus aureus 147 assessed as bacterial growth inhibition; type: functional
Staphylococcus aureus [30] = assay: Antibacterial activity against methicillin-resistant Staphylococcus aureus 138 assessed as bacterial growth inhibition; type: functional
Staphylococcus aureus [31] = assay: Antibacterial activity against methicillin-resistant Staphylococcus aureus 156 assessed as bacterial growth inhibition; type: functional

Work on `Oc1c(Br)ccc2nc3ccccc3nc12` yielded an MIC (Staphylococcus aureus [1]) of 3.13 µM (≈ 0.861 µg/mL), an MIC (Staphylococcus aureus [2]) of 3.13 µM (≈ 0.861 µg/mL) and an MIC [3] of 3.13 µM (≈ 0.861 µg/mL). It also gave an MIC (Enterococcus faecium [4]) of 6.25 µM (≈ 1.72 µg/mL), an MIC (Enterococcus faecalis [5]) of 18.8 µM (≈ 5.17 µg/mL) and an MIC [6] of 6.25 µM (≈ 1.72 µg/mL).

In the case of `Oc1c(Br)cc(Br)c2nc3ccccc3nc12`, the MIC [3] is reported as 2.35 µM (≈ 0.832 µg/mL), the MIC (Enterococcus faecalis [5]) is reported as 12.5 µM (≈ 4.43 µg/mL) and the MIC [7] is reported as 13.7 µM (≈ 4.85 µg/mL). The IC50 (HeLa) was over 100 µM, the IC50 (J774) was over 100 µM and the IC50 (HepG2) was over 100 µM. The MBEC (Staphylococcus aureus [8]) was 100 µM, the MBC (Staphylococcus aureus [9]) was 37.5 µM (≈ 13.3 µg/mL) and the MBEC (Staphylococcus aureus [10]) was 75 µM. It also gave an MBC [11] of 25 µM (≈ 8.85 µg/mL), an MBEC [12] of 50 µM and an MBC (Enterococcus faecium [13]) of 18.8 µM (≈ 6.66 µg/mL). The MBEC (Enterococcus faecium [14]) was 12.5 µM, the MBC (Enterococcus faecalis [15]) was 25 µM (≈ 8.85 µg/mL) and the MBEC (Enterococcus faecalis [16]) was over 200 µM. For the same compound, the Activity (Erythrocyte) was “<= 1%”, the Activity (Staphylococcus aureus [17]) was “Active” and the Activity (Staphylococcus aureus [18]) was “Active”. For the same compound, the Activity (Staphylococcus aureus [19]) was “Active”, the Activity (Staphylococcus aureus [20]) was “Active” and the Activity (Staphylococcus aureus [21]) was “Active”. For the same compound, the Activity (Staphylococcus aureus [22]) was “Active”, the Activity (Staphylococcus aureus [23]) was “Active” and the Activity (Staphylococcus aureus [24]) was “Active”. The pKa [25] was 7.12, the MIC (Staphylococcus aureus [26]) was 1.25 µM (≈ 0.443 µg/mL) and the MIC (Staphylococcus aureus [27]) was 1.25 µM (≈ 0.443 µg/mL). It also gave an MIC (Staphylococcus aureus [28]) of 1.25 µM (≈ 0.443 µg/mL), an MIC (Staphylococcus aureus [29]) of 1.25 µM (≈ 0.443 µg/mL) and an MIC (Staphylococcus aureus [30]) of 1.25 µM (≈ 0.443 µg/mL). For the same compound, the MIC (Staphylococcus aureus [31]) was 1.25 µM (≈ 0.443 µg/mL).
